# Screening data (PubChem BioAssay)
# Shown are actives, neighbours in structure and some others; about 2.6% of the full set was active somewhere.
# miR-122 sensor: miR-122 Renilla sensor signal increase in Huh7, primary screen, miR-122 inhibitor project, cell-based, single point, plate reader | Huh7 miR-122 Renilla luciferase sensor, 48 h; neutral wells = 0, positive control = 100 | activation (reporter increase), % at 12.5 µM | hit rate 0.3% among 340,000 | AID 602342, 2012;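 active = mean replicate activation score at least 90 and every replicate individually at or above 90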;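 note: higher luciferase means less miR-122 activity so hits act as miR-122 inhibitors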
# FN deposition inh: inhibitors of fibronectin matrix deposition, primary screen, AH1F cells, Alexa488-fibronectin fluorescence, plate reader; inhibition, % at 12.6 µM; hit rate 0.086% among 350,000; AH1F fibroblasts, overnight;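 active = mean inhibition across replicates of 30% or more, regardless of how many single replicates reach that level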;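 note: positive control wells lacked labelled fibronectin entirely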
#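 Test system: AH1F fibroblast monolayer depositing Alexa488-labelled fibronectin into matrix. Input: 10000 cells per well. Technique: fluorescence, ex 485 nm, em 525 nm. Buffer or medium: DMEM plus 2% serum, read in PBS. Timing: 1 h cell adhesion before compound, then overnight fibronectin incubation. Compound: single dose, pinned. Read-out basis: inhibition from reduced deposited-fibronectin fluorescence.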
# Vif imaging: HIV Vif self-association inhibitors, primary screen, imaging, HEK293T, single point; hit rate 0.35% among 340,000; AID 602346, 2012; inhibition, % at 7.49 µM; HEK293T cells, Vif self-association by quenched fluorescence, 24 h; in the data active = inhibition above about 50%, passing the limit was not always enough
# S100A4 inh HTS: inhibitors of S100A4-myosin IIA peptide binding, primary screen, biochemical, fluorescence polarization, TAMRA-MyoIIA peptide | Protein S100-A4 (Homo sapiens), P26447 | inhibition, % at 10.7 µM | hit rate 0.14% among 360,000;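 active = mean inhibition of at least 70% across replicates, with every replicate also reaching that level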
# Target sequence (P26447 whole entry, looked up): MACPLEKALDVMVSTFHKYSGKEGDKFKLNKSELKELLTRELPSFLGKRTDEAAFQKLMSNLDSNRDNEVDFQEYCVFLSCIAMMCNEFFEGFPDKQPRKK
#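 incubation = readout 5 min after mixing, signal stable up to 60 min | system = S100A4 monomer protein | buffer or medium = HEPES pH 7.2 with CaCl2, KCl, NaCl, DTT, Triton | benchmarks = neutral control DMSO, positive control TFP | also added = fluorescent myosin IIA peptide, 5 nM | compound dosing = one concentration per compound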
# HIV Env fusion: inhibitors of HIV-1 Env-driven cell-cell fusion, primary screen, HeLa-JRFL effector, CEM21 target cells, luciferase. inhibition, % at 12.3 µM. hit rate 1.1% among 360,000. AID 651610, 2012;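 active = mean replicate inhibition score of at least 50 and every replicate individually at or above 50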;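 note: 0% = plate neutral controls and 100% = maraviroc near 300 nM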
# rRNA inh HTS: reduced GFP signal of wild-type E. coli, primary screen, bacterial rRNA inhibitor project, GFP/RFP fluorescence, OD600, single point; E. coli WT GFP vs humanized-ribosome RFP mutants, 24 h; hits give low values; DMSO median 0, no signal -100; GFP signal change (wild-type ribosome), % (no concentration beside the values); hit rate 1.6% among 350,000;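 active = significant combined selectivity score with lowered wild-type GFP, culture density cut under 30%, mutant RFP and density less affected; inactive = any of these conditions unmet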
# Active calls of the source: *; u = inconclusive; x = no result given; [ ] = remark or other dose.
SMILES,miR-122 sensor,FN deposition inh,Vif imaging,S100A4 inh HTS,HIV Env fusion,rRNA inh HTS
CN(CCCC(=O)O)c1ccc(N=Nc2ccc([N+](=O)[O-])cc2)cc1,x,3.2,-19.0,3.3,-55.4,-30.7*
O=[N+]([O-])c1ccc(O)c(C(C#Cc2ccccc2)N2CCOCC2)c1 (stereo unspecified),x,11.3,0.0,-2.1,89.5*,-31.9*
Cc1cccc(NC(=S)N=Nc2c(O)n(C)c3ccc(S(=O)(=O)N4CCOCC4)cc23)c1,-1.6,4.4,5.1,35.4,58.4*,10.8
CN(C)Cc1nc2ccccc2c(=O)n1Cc1nc(-c2cccc([N+](=O)[O-])c2)cs1,x,-1.0,9.7,2.2,12.0,-23.9*
CC(C)NC(=O)N1[C@@H]2CN(C(=O)c3ccccc3F)c3ccccc3[C@@H]2[C@@H]1CO,-2.8[16.7 µM],x,x,2.7,x,3.6
CCOC(=O)C1CCCCN1Cc1ccc(F)cc1 (stereo unspecified),-2.4,x,28.1,-7.3,x,7.0
CC(=O)Nc1cccc(C(=O)NC2CCCc3c2cnn3-c2ccccc2F)c1 (stereo unspecified),-6.2,18.5,1.8,198.5*,-2.5,0.4
CC(OC(=O)c1ccccc1C(=O)O)c1ccccc1 (stereo unspecified),x,-3.7,52.5*,7.6,-9.9,0.0
COc1ccc(CN(C)C[C@H]2Oc3ccc(NC(=O)c4ccncc4)cc3CC(=O)N([C@@H](C)CO)C[C@H]2C)cc1,-8.2[16.7 µM],17.5,x,3.4,-1.1[16.7 µM],-3.0
CS(=O)(=O)N1C[C@@H]2N[C@H](C1)C2c1ccc(-c2ccc(F)cc2)cc1 (stereo partly specified),x,-1.8,x,x,x,-4.2
CN1C(=O)c2cc(NC(=O)c3cccc(Cl)c3)ccc2OC[C@H]2O[C@@H](CC(=O)NC3CCCCC3)CC[C@H]21,8.3[16.7 µM],-11.0,x,x,56.3*[16.7 µM],-6.8
CCCCCN(C(=O)CCc1cn(CCCCC)c2ccccc12)c1ccc(N(C)c2ccccn2)cc1,x,-3.9,x,-0.7,22.9,8.1
CCCCCOc1ccc(Br)cc1/C(C)=N/NC1=NCCN1,7.5,-1.3,75.3*,x,-47.8,x
CC(C)(C)c1ccc(OCCC(=O)Nc2cccc(S(=O)(=O)N3CCOCC3)c2)cc1,x,x,-7.2,-0.4,74.8*,-1.6
Nc1ncnc2c1ncn2C1OC(COP(=O)(O)O)C(O)C1O (stereo unspecified),0.0,5.2,65.6*,-6.1,-10.7,x
CNC[C@@H]1Oc2ccc(NS(=O)(=O)c3ccc(C)cc3)cc2CC(=O)N([C@H](C)CO)C[C@H]1C,2.0[16.7 µM],x,x,-40.8,x,5.7
Nc1ccc(C(=O)N/N=C/c2cn(Cc3ccccc3F)c3ccccc23)cc1,x,x,-0.1,1.5,20.1,-7.9
CCN(CC)c1ccc(/C=N/NC(=O)c2ccco2)c(O)c1,x,18.0,-1.9,13.4,-408.0,-39.3*
CCCCNC(=O)C[C@@H]1C[C@@]2(C(=O)OC)CCCCC=C2N(Cc2ccco2)C1=O,x,-11.4,x,-2.0,-10.3,x
C[C@@H]1CN([C@@H](C)CO)C(=O)Cc2cc(NC(=O)Cc3cn(C)c4ccccc34)ccc2O[C@@H]1CN(C)S(=O)(=O)c1ccccc1,-0.8[16.7 µM],x,x,0.8,24.8[16.7 µM],-2.1
CCNC(=O)[C@H]1[C@H](CO)[C@H]2Cn3c(cccc3=O)[C@H]2N1CC1CCCCC1,x,x,x,x,4.8[16.7 µM],0.9
Cc1cc(C)cc(-n2ncc3c2CCCC3NC(=O)CN2CCCC2=O)c1 (stereo unspecified),-1.2,12.4,-0.5,-4.4,-0.3,-1.0
COc1ccc(-c2cccc(-c3cc(=O)oc4cc(OC)cc(OC)c34)c2)cc1,104.1*,x,3.5,-1.4,-29.0,10.3
CS(=O)(=O)N1[C@@H]2CN(CC(F)(F)F)C[C@H]1C2c1ccc(Br)cc1 (stereo partly specified),x,1.6,x,x,x,-23.6
CCC(=O)N(C)C[C@@H]1Oc2cc(C#CCC3CCCC3)ccc2S(=O)(=O)N([C@H](C)CO)C[C@@H]1C,-2.1[16.7 µM],x,x,1.7,u,-14.8
SMILES,miR-122 sensor,FN deposition inh,Vif imaging,S100A4 inh HTS,HIV Env fusion,rRNA inh HTS
Nc1ncc(Br)cc1S(=O)(=O)NCCC(=O)Nc1cccc(Cl)c1,48.7,x,3.3,-2.7,59.3*,-5.2
CCN(C1CCCCC1)S(=O)(=O)c1ccc(S(=O)(=O)N(CC(=O)Nc2ccccc2)C2CC2)cc1,-0.8,x,-5.5,x,74.8*,x
CC(=O)Nc1cccc2c1O[C@H](CN(C)C(=O)NC(C)C)[C@H](C)CN(C)C2=O,x,-9.5,x,x,x,3.0
CN1CCN(CC(=O)N2CCn3c4c(c5cc(C6CCCCC6)ccc53)CCCC42)CC1 (stereo unspecified),5.1,x,98.0*,x,x,x
COc1cc(OC)c(OC)cc1/C=N/Nc1nc2ccccc2[nH]1,x,-9.4,-1.4,-1.4,-6.2,-39.0*
CCO[C@@H]1OC(C(=O)NCc2ccccc2)=C[C@H](c2ccccc2)[C@H]1CCCO,-4.5,-2.8,-8.5,4.6,-255.9,4.8
O=C(C[C@@H]1C=C[C@H](NC(=O)Nc2ccc3c(c2)OCO3)[C@@H](CO)O1)NCc1ccc(Cl)cc1,x,x,x,-12.0,13.1[16.7 µM],-1.3
Cc1nc(C)c(C(=O)Nc2ccccc2)s1,1.6,x,15.9,x,x,x
Cc1ccc(S(=O)(=O)Nc2ccc3c(c2)CC(=O)N([C@@H](C)CO)C[C@@H](C)[C@@H](CN(C)C(=O)Nc2ccc(C(F)(F)F)cc2)O3)cc1,30.4[16.7 µM],x,x,-6.2,16.3[16.7 µM],3.2
CCOC(=O)c1sc2nc(C)nc(N3CCCCC3C)c2c1C (stereo unspecified),-5.4,4.1,5.9,-3.5,22.1,-26.5*
Cc1ccc(N(CC(=O)NCc2ccc3c(c2)OCO3)C(=O)c2csnn2)cc1,-1.7,-9.3,10.3,-13.2,-4.3,0.8
CC(/C=N/N1CCN(Cc2ccccc2)CC1)=C\c1ccccc1,-3.0,6.4,2.1,-16.5,4.7,-27.0
C/C=C/c1ccc([C@@H]2[C@H](CO)N(CC3CC3)C23CN(S(=O)(=O)CC)C3)cc1,x,2.0,x,-38.5,x,-2.3
COc1ccc(NS(=O)(=O)c2ccc(N3CCOCC3)c(NC(=O)c3cccc(F)c3)c2)cc1,189.8*,3.0,2.4,x,-4.5,x
CNC[C@H]1Oc2ccc(N(C)C)cc2C(=O)N(C)C[C@H]1C,x,7.2,x,x,x,-1.2
CCOC(=O)c1ccc(NC(=O)c2ccc(CN3CCc4ccccc4C3)cc2)cc1,x,-6.2,-2.9,-3.4,58.3*,-22.7
CC1CCc2c(sc3ncnc(N4CCOCC4)c23)C1 (stereo unspecified),11.3,3.4,-5.8,x,92.2*,x
CC(=O)c1cccc(-c2ccnc3c2CC(C(=O)NCc2ccco2)O3)c1 (stereo unspecified),16.2,-3.7,54.2*,-1.1,-5.9,-2.1
